# Test results: ChEMBL document CHEMBL3745596, “Chlorophenoxy aminoalkyl derivatives as histamine H(3)R ligands and antiseizure agents” (Bioorg Med Chem, 2016)
# Activity calls are given as the source filed them.
# Assays:
# [1] = tested on: Mus musculus; assay: Anticonvulsant activity in ip dosed CF1 albino mouse assessed as protection against maximal electroshock-induced seizure after 0.5 hrs; format: functional
# Method in brief: (§1)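 Male CF-1 mice dosed ip as suspension in 0.5% methylcellulose. Corneal electrodes deliver 60 Hz alternating current, 50 mA for […], after a drop of 0.5% tetracaine HCl in 0.9% NaCl per eye. Protection means abolition of hindlimb tonic extension; scored as protected/tested, or ED50 with 95% confidence interval.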
# [2] = tested on: Mus musculus; assay: Anticonvulsant activity in ip dosed CF1 albino mouse assessed as protection against subcutaneous pentetrazole-induced seizure after 0.5 hrs; format: functional
# Method in brief: (§2)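 Male CF-1 mice, ip in 0.5% methylcellulose; pentetrazole at CD97 (85 mg/kg) injected subcutaneously in a loose fold of neck skin. Observed 30 min; absence of even a threshold seizure (single clonic spasm lasting at least 5 s) counted as protection. Scored protected/tested, or ED50.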
# [3] = tested on: Mus musculus; assay: Protective index, ratio of TD50 for ip dosed CF1 albino mouse to ED50 for ip dosed CF1 albino mouse assessed as protection against maximal electroshock-induced seizure after 0.5 hrs; format: functional
# Method in brief: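 PI = TD50/ED50. Male CF-1 mice or male Sprague–Dawley rats given compound ip as 0.5% methylcellulose suspension. MES: 60 Hz corneal current, 50 mA mice or 150 mA rats, for […] after tetracaine eye drops; protection is abolition of hindlimb tonic extension.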
# [4] = tested on: Rattus norvegicus; assay: Anticonvulsant activity in Sprague-Dawley rat assessed as protection against pilocarpine-induced convulsive status epilepticus at 65 mg/kg, ip; format: functional, organism-based
# Method in brief: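 Male Sprague Dawley rats (150–180 g) dosed ip, pilocarpine 50 mg/kg ip given; compound dosed immediately at first behavioral Stage 3 seizure or 30 min later. Number protected from Racine Stage 3 or greater seizures recorded.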
# [5] = Neuroprotective activity in hippocampal slice (unknown origin) assessed as protection against kainic acid-induced cell death using propidium iodide staining; format: functional; conditions: Hippocampus
# Method in brief: (§3)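 Organotypic hippocampal slice cultures exposed to NMDA or kainic acid alone or with compound; propidium iodide in all wells; PI fluorescence intensity of slices, proportional to cell death, compared with excitotoxin-only slices; qualitative.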
# [6] = Neuroprotective activity in hippocampal slice (unknown origin) assessed as protection against NMDA-induced cell death using propidium iodide staining; format: functional; conditions: Hippocampus; method in brief: as §3
# [7] = tested on: Mus musculus; assay: Analgesic activity in mouse assessed as inhibition of formalin-induced paw licking behavior at 13 mg/kg, ip after 0.25 hrs; format: functional, organism-based
# Method in brief: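 Male albino mice, ip in 0.5% methylcellulose; 0.5% formalin injected sub-dermally into right hindpaw plantar surface 0.25 h after dosing. Paw licking observed for the first 2 min of each 5-min epoch up to 40 min after dosing; cumulative licking duration compared with vehicle-pretreated group, acute and inflammatory phases.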
# [8] = molecular target: Histamine H3 receptor (Homo sapiens, UniProt Q9Y5N1); assay: Displacement of [3H]-Nalpha-methylhistamine from human recombinant histamine H3 receptor expressed in HEK293 cells after 90 mins; format: cell-based
# [9] = tested on: Mus musculus; assay: Anticonvulsant activity in CF1 albino mouse assessed as protection against maximal electroshock-induced seizure at 3 mg/kg, ip after 0.5 hrs; format: functional, organism-based; method in brief: as §1
# [10] = tested on: Mus musculus; assay: Anticonvulsant activity in CF1 albino mouse assessed as protection against maximal electroshock-induced seizure at 10 mg/kg, ip after 0.5 hrs; format: functional, organism-based; method in brief: as §1
# [11] = tested on: Mus musculus; assay: Anticonvulsant activity in CF1 albino mouse assessed as protection against maximal electroshock-induced seizure at 30 mg/kg, ip after 0.5 hrs; format: functional, organism-based; method in brief: as §1
# [12] = tested on: Mus musculus; assay: Anticonvulsant activity in CF1 albino mouse assessed as protection against maximal electroshock-induced seizure at 30 mg/kg, ip after 4 hrs; format: functional, organism-based; method in brief: as §1
# [13] = tested on: Mus musculus; assay: Anticonvulsant activity in CF1 albino mouse assessed as protection against subcutaneous pentetrazole-induced seizure at 30 mg/kg, ip after 0.5 hrs; format: functional, organism-based; method in brief: as §2
# [14] = tested on: Mus musculus; assay: Anticonvulsant activity in CF1 albino mouse assessed as protection against subcutaneous pentetrazole-induced seizure at 30 mg/kg, ip after 4 hrs; format: functional, organism-based; method in brief: as §2
# [15] = tested on: Mus musculus; assay: Neurotoxicity in CF1 albino mouse at 3 mg/kg, ip after 0.5 hrs by rotarod test; format: toxicity, organism-based; conditions: in vivo
# Method in brief: (§4)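 Rotarod neurotoxicity in male albino CF-1 mice dosed ip with compound suspended in 0.5% methylcellulose. Animal placed on a 1 inch diameter knurled plastic rod rotating at 6 rpm. Neurotoxicity scored when the animal falls off three times within 1 min. Readout is number of animals toxic/number tested at the stated time after dosing. TD50 with 95% confidence interval from the quantitative study.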
# [16] = tested on: Mus musculus; assay: Neurotoxicity in CF1 albino mouse at 10 mg/kg, ip after 0.5 hrs by rotarod test; format: toxicity, organism-based; conditions: in vivo
# Method in brief: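 Rotarod neurotoxicity in male CF-1 mice dosed ip as 0.5% methylcellulose suspension: mouse placed on 1 inch knurled rod rotating at 6 rpm; toxicity when the animal falls off three times within 1 min, with other signs noted. Scored as toxic/tested at 0.5 h and 4 h.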
# [17] = tested on: Mus musculus; assay: Neurotoxicity in CF1 albino mouse at 30 mg/kg, ip after 0.5 hrs by rotarod test; format: toxicity, organism-based; conditions: in vivo; method in brief: as §4
# [18] = tested on: Mus musculus; assay: Neurotoxicity in CF1 albino mouse at 30 mg/kg, ip after 4 hrs by rotarod test; format: toxicity, organism-based; conditions: in vivo; method in brief: as §4
# [19] = tested on: Mus musculus; assay: Neurotoxicity in CF1 albino mouse at 100 mg/kg, ip after 4 hrs by rotarod test; format: toxicity, organism-based; conditions: in vivo; method in brief: as §4
# [20] = tested on: Mus musculus; assay: Neurotoxicity in CF1 albino mouse assessed as death at 300 mg/kg, ip after 0.5 hrs by rotarod test; format: toxicity, organism-based; conditions: in vivo
# Method in brief: (§5)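 Male albino CF-1 mice dosed ip with compound suspended in 0.5% methylcellulose, then placed on a 1-inch knurled plastic rod turning at 6 rpm. A fall three times within 1 min counted as neurotoxicity. Observations were made at 0.5 h and 4 h after dosing. Result given as animals showing toxicity per animals tested, with the kind of toxicity recorded.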
# [21] = tested on: Mus musculus; assay: Neurotoxicity in CF1 albino mouse at 300 mg/kg, ip after 4 hrs by rotarod test; format: toxicity, organism-based; conditions: in vivo; method in brief: as §4
# [22] = tested on: Mus musculus; assay: Neurotoxicity in CF1 albino mouse assessed as death at 100 mg/kg, ip after 0.5 hrs by rotarod test; format: toxicity, organism-based; conditions: in vivo; method in brief: as §5
# [23] = tested on: Rattus norvegicus; assay: Anticonvulsant activity in Sprague-Dawley rat assessed as protection against maximal electroshock-induced seizure at 30 mg/kg, po; format: functional
# [24] = tested on: Mus musculus; assay: Anticonvulsant activity in CF1 albino mouse assessed as protection against 6 Hz-psychomotor-induced seizure at 50 mg/kg, ip after 1 hr; format: functional, organism-based
# Method in brief: (§6)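 Male CF-1 mice, ip suspension in 0.5% methylcellulose. Corneal stimulation 0.2 ms monopolar rectangular pulses at 6 Hz, 32 mA for 3 s via constant-current device; mice without minimal clonic phase seizure counted protected. Groups of four; read at 0.25, 0.5, 1, 2, 4 h; result as protected/tested.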
# [25] = tested on: Mus musculus; assay: Anticonvulsant activity in CF1 albino mouse assessed as protection against 6 Hz-psychomotor-induced seizure at 50 mg/kg, ip after 2 hrs; format: functional, organism-based; method in brief: as §6
# [26] = tested on: Mus musculus; assay: Anticonvulsant activity in CF1 albino mouse assessed as protection against 6 Hz-psychomotor-induced seizure at 50 mg/kg, ip after 4 hrs; format: functional, organism-based; method in brief: as §6
# [27] = tested on: Mus musculus; assay: Neurotoxicity in CF1 albino mouse at 50 mg/kg, ip after 0.5 hrs by rotarod test; format: toxicity, organism-based; conditions: in vivo; method in brief: as §4
# [28] = tested on: Mus musculus; assay: Neurotoxicity in CF1 albino mouse at 50 mg/kg, ip after 2 hrs by rotarod test; format: toxicity, organism-based; conditions: in vivo; method in brief: as §4
# [29] = tested on: Mus musculus; assay: Neurotoxicity in CF1 albino mouse at 50 mg/kg, ip after 4 hrs by rotarod test; format: toxicity, organism-based; conditions: in vivo; method in brief: as §4
# [30] = tested on: Mus musculus; assay: Anticonvulsant activity in CF1 albino mouse assessed as protection against 6 Hz-psychomotor-induced seizure at 25 mg/kg, ip after 0.25 to 4 hrs; format: functional, organism-based; method in brief: as §6
# [31] = tested on: Mus musculus; assay: Neurotoxicity in CF1 albino mouse at 25 mg/kg, ip after 0.25 to 4 hrs by rotarod test; format: toxicity, organism-based; conditions: in vivo; method in brief: as §4
# [32] = tested on: Mus musculus; assay: Neurotoxicity in ip dosed CF1 albino mouse after 0.25 hrs by rotarod test; format: toxicity, organism-based; conditions: in vivo
# Method in brief: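 Rotarod neurotoxicity in male albino CF-1 mice dosed ip with compound suspended in 0.5% methylcellulose. Animal placed on a 1 inch diameter knurled plastic rod rotating at 6 rpm. Neurotoxicity scored when the animal falls off three times within 1 min. Readout is number of animals toxic/number tested at the stated time after dosing.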
# Chain of Histamine H3 receptor (Q9Y5N1 whole entry): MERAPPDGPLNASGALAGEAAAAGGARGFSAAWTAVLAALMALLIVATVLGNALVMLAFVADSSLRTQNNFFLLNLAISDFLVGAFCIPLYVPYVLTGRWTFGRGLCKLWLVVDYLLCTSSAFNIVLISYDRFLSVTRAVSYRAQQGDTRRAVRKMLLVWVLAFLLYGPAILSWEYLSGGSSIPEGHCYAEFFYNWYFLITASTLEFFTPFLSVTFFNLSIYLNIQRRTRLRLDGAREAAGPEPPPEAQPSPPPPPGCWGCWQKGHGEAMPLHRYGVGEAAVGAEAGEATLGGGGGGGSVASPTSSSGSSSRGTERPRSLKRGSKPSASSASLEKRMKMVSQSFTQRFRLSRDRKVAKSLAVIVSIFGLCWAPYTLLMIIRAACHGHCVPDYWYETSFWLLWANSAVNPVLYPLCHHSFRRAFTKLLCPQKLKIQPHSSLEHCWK
smiles,measurement,setting,value
CC1CCN(CCCCCCOc2ccc(Cl)cc2)CC1.O=C(O)C(=O)O,ED50,[1],13 mg/kg
same,ED50,[2],> 30 mg/kg
same,Ratio TD50/ED50,[3],3.1
same,Activity,[4],Active
same,Activity,[5],inactive
same,Activity,[6],inactive
same,Activity,[7],inactive
same,Ki,[8],189 nM
same,Activity,[9],inactive
same,Activity,[10],Active
same,Activity,[11],Active
same,Activity,[12],Active
same,Activity,[13],inactive
same,Activity,[14],inactive
same,Activity,[15],Non-toxic
same,Activity,[16],Non-toxic
same,Activity,[17],Non-toxic
same,Activity,[18],Non-toxic
same,Activity,[19],Non-toxic
same,Activity,[20],Toxic
same,Activity,[21],Non-toxic
same,Activity,[22],Toxic
same,Activity,[23],25%
same,Activity,[24],inactive
same,Activity,[25],inactive
same,Activity,[26],inactive
same,Activity,[27],Non-toxic
same,Activity,[28],Non-toxic
same,Activity,[29],Non-toxic
same,Activity,[30],inactive
same,Activity,[31],Toxic
same,TD50 (median neurotoxic dose),[32],40.77 mg/kg
